From article PMC4170804 (Bioorganic & medicinal chemistry, 2013)
Where two headings read alike, the source gives them in different places.

Experiments:
Molt4/C8 cells = assay: Antiproliferative assay, human T-leukemia Molt4/C8 cells; assay type: cell-based; settings: for IC50: Homo sapiens, Molt4/C8, 48 h, read-out: IC50 ± SD, Molt4/C8
L1210 cells = assay: Antiproliferative assay, murine leukemia L1210 cells; assay type: cell-based; settings: Mus musculus, L1210, 48 h, read-out: IC50 ± SD, L1210
FM3A/0 cells = assay: Antiproliferative assay, murine mammary carcinoma FM3A/0 cells; assay type: cell-based; settings: for IC50: read-out: IC50 ± SD, FM3A/0
tubulin = assay: Inhibition of [3H]colchicine binding to tubulin; set-up: species or system bovine; settings: for Colchicine binding % ± SD (inhibition of [3H]colchicine binding): tubulin 1 µM, colchicine 5 µM, tested compound 5 µM
HeLa cells [1] = assay: Antiproliferative assay, human cervix carcinoma HeLa cells; assay type: cell-based; settings: 48 h, read-out: IC50 ± SD, HeLa
[2] = system: human pancreatic tumor (MIA PaCa-2) cells; settings: cited from earlier work
CEM/0 cells = assay: Antiproliferative assay, human T-leukemia CEM/0 cells; assay type: cell-based; settings: read-out: IC50 ± SD, CEM/0, 48 h, Coulter counter
[3] = system: epithelial carcinoma (A431) cells; settings: cited from earlier work
[4] = system: cyclin B, p-cdc2 Y15, cdc25C in HeLa cells; assay: Western blot of G2/M regulatory proteins in HeLa cells; assay type: cell-based, human
Summary of the method: (§1)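 HeLa cells were treated with test compound for 24 or 48 h, washed twice in ice-cold PBS, and lysed on ice for 30 min. Lysis buffer was T-PER with 300 mM NaCl, 1 mM orthovanadate, 2 mM AEBSF and protease inhibitors. Lysates were cleared at 15,000g (4 °C, 10 min). 20 µg protein went to SDS–PAGE, PVDF transfer and overnight blocking. Primary antibodies ran 2 h at room temperature, then HRP secondary and ECL. Membranes were stripped and reprobed for β-actin as loading control.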

[5] = system: cleaved caspase-3, cleaved caspase-9, PARP, Bcl-2, Mcl-1, XIAP in HeLa cells; assay: Western blot of caspases, PARP, Bcl-2, Mcl-1, XIAP in HeLa cells; assay type: cell-based, human
Summary of the method: as §1

MCF-7 cells = assay: Antiproliferative assay, mammary carcinoma MCF-7; assay type: cell-based; settings: Homo sapiens, MCF7, read-out: IC50 ±SD, MCF-7
Summary of the method: (§2)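 Cells were seeded at 300,000–500,000 cells/mL and mixed 1:1 with serial dilutions of test compound. They were incubated 48 h at 37 °C, and cell number was counted with a Coulter counter.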

HeLa cells [6] = assay: Mitochondrial ROS production; assay type: cell-based, human; settings: 24 or 48 h, versus control cells
PC-3 cells = assay: Antiproliferative assay, prostate PC-3; assay type: cell-based; settings: Homo sapiens, PC-3, read-out: IC50 ±SD, PC-3
Summary of the method: as §2

Jurkat cells [7] = assay: Antiproliferative assay, T-leukemia Jurkat; assay type: cell-based; settings: Homo sapiens, read-out: IC50 ±SD, Jurkat
Summary of the method: as §2

HeLa cells [8] = assay: Annexin-V/PI apoptosis assay; assay type: cell-based, human; settings: 24 h, further increased at 48 h even at 15 nM
HeLa cells [9] = assay: Mitochondrial membrane potential; assay type: cell-based, human; settings: 24 or 48 h
HeLa cells [10] = assay: Flow cytometric cell cycle analysis, HeLa; assay type: cell-based, human; settings: 24 h
Summary of the method: (§3)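 Exponentially growing cells (5 × 105 for HeLa) were exposed to test compound at 15–250 nM for 24 h. Cells were fixed in ice-cold 70% ethanol, then treated with lysis buffer containing RNase A and 0.1% Triton X-100. After propidium iodide staining, DNA content was analysed by flow cytometry for cell-cycle distribution. Values are mean ± SEM of three independent experiments.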

Raji cells = assay: Antiproliferative assay, B-cell lymphoma Raji; assay type: cell-based; settings: Homo sapiens, read-out: IC50 ±SD, Raji
Summary of the method: as §2

[11] = system: wide panel of cancer cell lines; assay: Antiproliferative activity, wide panel of cancer cell lines; assay type: cell-based; settings: read-out: IC50 against a wide panel of cancer cell lines
Summary of the method: as §2

bovine brain tubulin = assay: Inhibition of tubulin polymerization; assay type: biochemical; settings: greater than that of 1
[12] = system: panel of human and murine tumor cell lines; assay: Antiproliferative activity, panel of human and murine tumor cell lines; assay type: cell-based
Summary of the method: as §2

[13] = system: panel of human cancer cell lines; assay: Antiproliferative activity, panel of additional human cancer cell lines; assay type: cell-based; settings: read-out: IC50 values against additional human cancer cell lines
Summary of the method: as §2

Jurkat cells [14] = assay: Flow cytometric cell cycle analysis, Jurkat; assay type: cell-based, human; settings: 24 h
Summary of the method: as §3

HOS, OST TK- cells = assay: Antiproliferative assay, osteosarcoma HOS, OST TK-; assay type: cell-based; settings: Homo sapiens, read-out: IC50 ±SD, HOS, OST TK-
Summary of the method: as §2

[15] = at higher concentrations (range 15 to 250 nM)

COC(=O)c1cc(CCc2cc(OC)ccc2OC)sc1N [Compound 2a, Methyl 2-amino-5-[2-(2,5-dimethoxyphenyl)ethyl]thiophene-3-carboxylate]
IC50 values in Molt4/C8, in words (Molt4/C8 cells): submicromolar
IC50 (L1210 cells): 1.8 ± 0.1 µM
IC50 (FM3A/0 cells; Mus musculus, FM3A/0, 48 h): 2.3 ± 0.6 µM
Colchicine binding % ± SD (inhibition of [3H]colchicine binding) (tubulin): 52 ± 0.9%
IC50 (HeLa cells [1]; Homo sapiens, HeLa): 0.77 ± 0.17 µM

CCOC(=O)c1cc(CCc2ccc(OC)cc2)sc1N [Compound 2j, Ethyl 2-amino-5-[2-(4-methoxyphenyl)ethyl]thiophene-3-carboxylate]
IC50 (Molt4/C8 cells): 0.34 ± 0.5 µM
IC50 values in Molt4/C8, in words (Molt4/C8 cells): submicromolar
IC50 (L1210 cells): 20 ± 10 µM
IC50 (FM3A/0 cells; Mus musculus, FM3A/0, 48 h): 48 ± 5.2 µM
IC50 (HeLa cells [1]; Homo sapiens, HeLa): 39 ± 0.2 µM

COC(=O)c1cc(CCc2cc(OC)ccc2OC)ccc1O [Compound 1, reference compound]
antiproliferative activity, MIA PaCa-2 [2]: active at low micromolar concentrations
fold less active in FM3A cells than the other cell lines examined (FM3A/0 cells; FM3A vs other cell lines): about 30 fold
IC50 (FM3A/0 cells; murine mammary carcinoma FM3A/0, 48 h, Coulter counter): 13 ± 0.2 µM
Colchicine binding % ± SD (inhibition of [3H]colchicine binding) (tubulin): 52 ± 4%
IC50 (CEM/0 cells): 0.44 ± 0.01 µM
antiproliferative activity, A431 [3]: active at low micromolar concentrations
IC50 (HeLa cells [1]; human cervix carcinoma HeLa, Coulter counter): 0.41 ± 0.08 µM

CCOC(=O)c1c(N)sc(CCc2cc(OC)ccc2OC)c1C(=O)OCC [Compound 2e, Diethyl 2-amino-5-[2-(2,5-dimethoxyphenyl)ethyl]thiophene-3,4-dicarboxylate]
IC50 (Molt4/C8 cells): 24 ± 2.2 µM
IC50 (L1210 cells): 34 ± 3.2 µM
IC50 (FM3A/0 cells; Mus musculus, FM3A/0, 48 h): 33 ± 9.1 µM

COC(=O)c1cc(-c2cc(OC)ccc2OC)sc1N [Compound 2n, Methyl 2-amino-5-(2,5-dimethoxyphenyl)thiophene-3-carboxylate]
IC50 (L1210 cells): 50 ± 5.2 µM
IC50 (FM3A/0 cells; Mus musculus, FM3A/0, 48 h): 52 ± 1 µM
IC50 (HeLa cells [1]; Homo sapiens, HeLa): 37 ± 6.1 µM

COC(=O)c1c(N)sc(CCc2cc(OC)ccc2OC)c1C [Compound 2d, Methyl 2-amino-5-[2-(2,5-dimethoxyphenyl)ethyl]-4-methylthiophene-3-carboxylate]
IC50 (Molt4/C8 cells): 47 ± 16 µM
IC50 (L1210 cells): 46 ± 3.2 µM
IC50 (FM3A/0 cells; Mus musculus, FM3A/0, 48 h): 44 ± 8.1 µM
IC50 (HeLa cells [1]; Homo sapiens, HeLa): 35 ± 7.1 µM

COc1ccccc1CCc1cc(C#N)c(N)s1 [Compound 2k, 2-Amino-5-[2-(2-methoxyphenyl)ethyl]thiophene-3-carbonitrile]
IC50 (Molt4/C8 cells): 2 ± 0.2 µM
IC50 (FM3A/0 cells; Mus musculus, FM3A/0, 48 h): 22 ± 3.1 µM
IC50 (HeLa cells [1]; Homo sapiens, HeLa): 7.8 ± 2.1 µM

N#Cc1cc(CCc2ccccc2)sc1N [Compound 2m, 2-Amino-5-phenylethylthiophene-3-carbonitrile]
IC50 (FM3A/0 cells; Mus musculus, FM3A/0, 48 h): 62 ± 3.2 µM
IC50 (HeLa cells [1]; Homo sapiens, HeLa): 35 ± 3.1 µM

COc1ccc(OC)c(CCc2cc(C#N)c(N)s2)c1 [Compound 2c, 2-Amino-5-[2-(2,5-dimethoxyphenyl)ethyl]thiophene-3-carbonitrile]
cyclin B1 expression ([4]; 50 and 100 nM, 24 and 48 h): marked increase in cyclin B1 expression
cdc25C phosphorylation state / expression ([4]; 50 and 100 nM, 24 h and 48 h): slower migrating forms of phosphatase cdc25C appeared at 24 h
phosphorylation of cdc2 (Tyr15) ([4]; after 24 h): dramatic de-phosphorylation of cdc2 (Tyr15)
caspase-9 activation ([5]; 50 and 100 nM, 24 h): early activation of caspase-9 at 24 h
caspase-3 and PARP activation ([5]; 50 and 100 nM, 48 h): activation of caspase-3 and of the caspase-3 substrate PARP
expression of anti-apoptotic proteins Bcl-2 and Mcl-1 ([5]; both concentrations used (50 and 100 nM)): remarkably reduced after a 24 h and disappeared after a 48 h treatment
expression of XIAP ([5]; concomitant with caspase activation): strongly reduced
IC50 (MCF-7 cells): 0.025 ± 0.001 µM
ROS production (HE, H2-DCFDA) (HeLa cells [6]): induced the production of significant amounts of ROS
IC50 (PC-3 cells): 0.025 ± 0.013 µM
IC50 (Jurkat cells [7]): 0.012 ± 0.008 µM
annexin-V positive cells (apoptosis) (HeLa cells [8]): accumulation of annexin-V positive cells in a concentration-dependent manner
cells with depolarized mitochondria (Δψmt, JC-1) (HeLa cells [9]): time and concentration-dependent increase in the proportion of cells with depolarized mitochondria
IC50 (FM3A/0 cells; Mus musculus, FM3A/0, 48 h): 0.056 ± 0.004 µM
lowest concentration with a rise in G2/M cells (HeLa cells [10]): 30 nM
cells arrested in G2/M (HeLa cells [10]; [15]): more than 80%
inhibition of colchicine binding relative to 1 (tubulin; more active than 1): 1.5 fold
Colchicine binding % ± SD (inhibition of [3H]colchicine binding) (tubulin): 84 ± 5%
IC50 (Raji cells): 0.064 ± 0.025 µM
IC50 [11]: 0.017 to 0.13 µM
tubulin assembly inhibitory activity relative to 1 (bovine brain tubulin): 3 fold
enhancement of antiproliferative activity with respect to 1 ([12]; in four cell lines): 3–230 fold
IC50 ([12]; read-out: IC50 values against panel of human and murine tumor cell lines): 0.035 to 0.13 µM
IC50 [13]: 0.012 to 0.086 µM
lowest concentration with a rise in G2/M cells (Jurkat cells [14]): 30 nM
cells arrested in G2/M (Jurkat cells [14]; [15]): more than 80%
IC50 (HOS, OST TK- cells): 0.024 ± 0.013 µM

COc1ccc(OC)c(-c2cc(C#N)c(N)s2)c1 [Compound 2o, 2-Amino-5-(2,5-dimethoxyphenyl)thiophene-3-carbonitrile]
IC50 (L1210 cells): 76 ± 3.2 µM
IC50 (HeLa cells [1]; Homo sapiens, HeLa): 71 ± 20 µM

CCOC(=O)c1cc(CCc2cc(OC)ccc2OC)sc1N [Compound 2b, Ethyl 2-amino-5-[2-(2,5-dimethoxyphenyl)ethyl]thiophene-3-carboxylate]
IC50 (Molt4/C8 cells): 1.1 ± 0.1 µM
IC50 (FM3A/0 cells; Mus musculus, FM3A/0, 48 h): 1.9 ± 0.5 µM
Colchicine binding % ± SD (inhibition of [3H]colchicine binding) (tubulin): 46 ± 0.9%
IC50 (HeLa cells [1]; Homo sapiens, HeLa): 0.31 µM

COC(=O)c1cc(CCc2ccc(OC)cc2C)sc1N [Compound 2h, Methyl 2-amino-5-[2-(4-methoxy-2-methylphenyl)ethyl]thiophene-3-carboxylate]
IC50 (FM3A/0 cells; Mus musculus, FM3A/0, 48 h): 45 ± 16 µM

COc1ccc(CCc2cc(C#N)c(N)s2)cc1 [Compound 2l, 2-Amino-5-[2-(4-methoxyphenyl)ethyl]thiophene-3-carbonitrile]
IC50 (FM3A/0 cells; Mus musculus, FM3A/0, 48 h): 31 ± 27 µM
IC50 (HeLa cells [1]; Homo sapiens, HeLa): 19 ± 13 µM

COC(=O)c1cc(CCc2ccccc2OC)sc1N [Compound 2f, Methyl 2-amino-5-[2-(2-methoxyphenyl)ethyl]thiophene-3-carboxylate]
IC50 (L1210 cells): 17 ± 5.3 µM
IC50 (FM3A/0 cells; Mus musculus, FM3A/0, 48 h): 34 ± 5.6 µM
IC50 (HeLa cells [1]; Homo sapiens, HeLa): 15 ± 1.3 µM

CCOC(=O)c1cc(CCc2ccccc2OC)sc1N [Compound 2i, Ethyl 2-amino-5-[2-(2-methoxyphenyl)ethyl]thiophene-3-carboxylate]
IC50 (Molt4/C8 cells): 6.9 ± 0.8 µM
IC50 (FM3A/0 cells; Mus musculus, FM3A/0, 48 h): 53 ± 7.2 µM
IC50 (HeLa cells [1]; Homo sapiens, HeLa): 45 ± 6.2 µM
